mABHD4 FP = ABHD4 inhibitors, primary screen, biochemical, fluorescence polarization, mouse; purified mABHD4, FP-Rh probe fluorescence polarization; inhibition, % at 8.92 µM; 370,000 tested, 0.54% active; AID 720543, 2013;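 active = inhibition exceeding the mean over every tested compound plus 3 SD, cut at about 30% in these data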;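 note: 0% = plate median of compound wells and 100% = S159A mutant with DMSO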
Target sequence (Q8VD66 whole entry, looked up): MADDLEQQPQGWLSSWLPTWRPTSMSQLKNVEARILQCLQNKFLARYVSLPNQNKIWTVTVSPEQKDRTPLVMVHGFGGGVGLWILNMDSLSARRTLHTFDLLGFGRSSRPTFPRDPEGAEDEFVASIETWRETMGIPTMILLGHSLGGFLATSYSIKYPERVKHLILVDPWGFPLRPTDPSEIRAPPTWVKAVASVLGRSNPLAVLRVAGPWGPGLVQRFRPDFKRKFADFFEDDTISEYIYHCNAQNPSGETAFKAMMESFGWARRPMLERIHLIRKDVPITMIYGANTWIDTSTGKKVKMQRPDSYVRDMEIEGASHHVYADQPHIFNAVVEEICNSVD
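Material: mouse ABHD4 enzyme, wild type; Benchmarks: S159A mutant high control, sample median low control; Buffer or medium: HEPES pH 7.0, NaCl, Pluronic buffer; Signal: fluorescence polarization; Read-out: percent inhibition of probe binding, normalized to plate controls; Timing: pre-incubation 45 min, probe exposure 60 min, at 25 °C; Dosing: 8.92 µM, single dose.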
HTRA1 inh = HTRA1 serine protease inhibitors, primary screen, biochemical, fluorescence polarization, HTS | AID 504803, 2011 | inhibition, % at 5.96 µM | Q92743 | recombinant HTRA1, FP-rhodamine activity-based probe | 340,000 tested, 0.5% active; in the data active = inhibition above about 36%;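 note: 0% = enzyme with DMSO and 100% = wells lacking enzyme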
PME-1 primary = PME-1 inhibitors via competitive probe labeling, primary screen, biochemical, fluorescence polarization, FP-Rh probe, HTS; 320,000 tested, 0.53% active; recombinant PME-1; AID 2130, 2009; inhibition, % at 5.9 µM; Protein phosphatase methylesterase 1 (Homo sapiens), Q9Y570;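 active = inhibition above the campaign mean of all compounds plus 3 SD, cut at about 26% in these data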;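 note: competitive labeling of PME-1 active site by serine hydrolase directed probe; 0% = PME-1 with DMSO and 100% = wells lacking PME-1 enzyme; inhibitors block probe labeling so polarization falls and inhibition rises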
Fam108B counter = mouse Fam108B serine hydrolase inhibitors, primary screen, counter-screen for RBBP9 inhibitor project, biochemical, fluorescence polarization; recombinant Fam108B, FP-Rh probe fluorescence polarization; inhibition, % at 9.51 µM; 300,000 tested, 0.33% active; AID 1947, 2009;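 active = inhibition above the screen mean inhibition plus 3 SD, computed separately per campaign, cut at about 18% in these data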;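 note: inhibitors lower polarization as less probe binds the enzyme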
SIAE primary = human SIAE inhibitors, primary screen, biochemical, fluorescence polarization, FP-Rh probe, 1536-well HTS | Sialate O-acetylesterase (Homo sapiens), Q9HAT2 | 370,000 tested, 0.69% active | inhibition, % at 9.66 µM | SIAE FP-Rh probe binding;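 active = inhibition above a cutoff: mean of compounds within the control limits plus 3 SD of those, cut at about 17% in these data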;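 note: 0% = plate median of compound wells and 100% = probe without SIAE protein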
TCR-CD3 inh = inhibitors of human TCR-CD3 interaction, primary screen, biochemical, fluorescence, TAMRA-labeled TCR probe; inhibition, % at 9.4 µM; 360,000 tested, 0.37% active; AID 651800, 2012;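 note: recombinant mutant TCR 2C K166C tagged with TAMRA read by polarization; 0% = receptor in buffer alone and 100% = receptor with positive control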
HTRA1 inh conf = HTRA1 protease inhibitors, retest, confirmation, biochemical, fluorescence polarization. inhibition, % at 5.96 µM. shares compounds with HTRA1 inh. 1,600 tested, 66% active. recombinant HTRA1, FP-rhodamine activity-based probe. AID 540248, 2011;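 active = mean inhibition over three repeats above a set limit taken from the earlier primary screen, cut at about 37% in these data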;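 note: 0% = HTRA1 with DMSO and 100% = wells lacking HTRA1; inhibitors block probe binding so polarization drops and inhibition rises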
BSA probe FL = compounds interfering with TAMRA-BSA probe, counter-screen for TCR-CD3 interaction inhibitor project, biochemical, fluorescence, TAMRA-labeled BSA; shares compounds with TCR-CD3 inh; TAMRA-labeled BSA probe fluorescence counterscreen; inhibition, % at 9.4 µM; 1,200 tested, 10% active; AID 652035, 2013; in the data active = inhibition above about 23%;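 note: 0% = buffer low control and 100% = reference high control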
TCR-CD3 inh conf = TCR-CD3 interaction inhibitors, retest, confirmation, biochemical, fluorescence, TAMRA-labeled TCR probe; inhibition, % at 9.4 µM; AID 652036, 2013; TAMRA-labeled TCR probe fluorescence binding assay; 1,200 tested, 48% active; shares compounds with TCR-CD3 inh
ABHD4 confirm = ABHD4 inhibitors, retest, confirmation, biochemical, fluorescence polarization, mouse | shares compounds with mABHD4 FP | purified mABHD4, FP-Rh probe fluorescence polarization | inhibition, % at 8.92 µM | 1,800 tested, 55% active | AID 720658, 2013;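 active = mean inhibition across replicates above the hit cutoff set in the primary screen, cut at about 30% in these data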;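 note: 0% = wild-type ABHD4 with DMSO and 100% = catalytically dead S159A mutant with DMSO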
* hit, by the source's call; x = not tested or not shown. This is a sample that favours compounds with a hit; in the whole collection about 1.8% have one here. Cut-off read from the data, not from the text of the source, unless noted: active = inhibition above about 19%; inactive = the rest.

SMILES	mABHD4 FP	HTRA1 inh	PME-1 primary	Fam108B counter	SIAE primary	TCR-CD3 inh	HTRA1 inh conf	others
Cc1cc(OC(=O)c2cccs2)c2c3c(c(=O)oc2c1)CCCC3	-8.9	-4.3	3.6	3.5	1.3	-8.1	x
O=C(NCCN1CCC2(CC1)C(=O)NCN2c1ccccc1)c1cccs1	2.0	x	x	x	-0.7	4.0	x
CC(C)(C)c1ccc(O)c(N=Cc2c(O)ccc3ccccc23)c1	24.2	50.0*	0.9	9.5	12.4	11.0	62.6*
Oc1c(Cl)cccc1Cc1cc(Cl)cc(Cl)c1O	-77.2	10.9	x	x	9.2	2.6	x
COc1ccc(-n2c(/C=C/c3ccc(O)c(O)c3)nc3ccccc3c2=O)cc1	21.5	65.7*	34.4*	8.8	12.3	10.1	62.9*
CCC(C)/C=C(C)/C=C/C1=CC2=C(Cl)C(=O)C(C)(OC(C)=O)C(=O)C2=CO1 (configuration not stated)	x	44.0*	8.2	10.7	x	x	68.1*
CCN(CC)c1ccc(N=Cc2c(O)n(Cc3ccco3)c(=O)[nH]c2=O)cc1	45.4*	41.8*	-2.2	-1.5	16.9	10.2	-0.4	ABHD4 confirm=1.8
Brc1ccc2c(c1)-n1nncc1CNC2	-3.3	x	x	x	-3.4	7.5	x
CCCN1CCc2cccc3c2[C@H]1Cc1ccc(O)c(O)c1-3	x	77.3*	4.6	-1.0	x	x	65.6*
O=[N+]([O-])c1ccc(Nc2ccccc2)cc1	-0.7	-15.5	1.6	-2.6	8.1	-0.7	x
C=Cn1ccnc1P(=S)(c1nccn1C=C)c1nccn1C=C	5.2	40.6*	1.5	0.1	1.4	4.5	42.8*
O=C(NCCN1CCC2(CC1)C(=O)NCN2c1ccccc1)c1ccc2ccccc2c1	16.1	x	x	x	-1.3	3.3	x
CCOC(=O)[C@]12Cc3c(cc(OC)c(OC)c3OC)[C@H]1N(C1CCCCC1)C(=O)c1ccccc12	5.6	x	x	x	7.1	-4.9	x
Cc1cc(OC(=O)c2ccco2)c2c3c(c(=O)oc2c1)CCCC3	-3.1	41.9*	16.1	1.4	-0.7	0.5	33.0
CN(C)C1C(=O)C(C(N)=O)=C(O)C2(O)C(=O)C3=C(O)c4c(O)cccc4C(C)(O)C3C(O)C12 (configuration not stated)	67.2*	56.3*	-10.4	15.0	12.4	25.0*	8.1	BSA probe FL=-1.2;TCR-CD3 inh conf=7.4;ABHD4 confirm=18.4
c1ccc(Nc2ccc(Nc3ccccc3)cc2)cc1	25.9	55.9*	6.3	x	9.9	3.7	42.6*
Oc1ccc(O)c2c1C1(Cl)C(Cl)=C(Cl)C2(Cl)C1(Cl)Cl	-26.5	26.4	x	x	-18.7	7.9	x
C=C1C(=O)C(C)=C2C(=O)N3Cc4[nH]c5ccccc5c4CC3(C(=O)OC)C12 (configuration not stated)	-5.5	x	x	x	-11.1	x	x

Screens (PubChem)
